# Most compounds without a hit are left out; they make up all but 3.2% or so of the library.
# DAX1 inh-1: inhibits human nuclear receptor DAX1. P51843. HEK293 Gal4-DAX1 luciferase reporter, luminescence. inhibition, % at 6.75 µM. actives 0.99% (n = 340,000);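 active = inhibition above the mean over all tested compounds plus 3 SD, cut at about 4.2% in these data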;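 note: 0% = DAX1-transfected cells with DMSO and 100% = empty-vector control cells with DMSO; inhibition shows as a rise in luminescence from relieved DAX1 repression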
# JMJD2C inh: human JMJD2C demethylase inhibition. inhibition, % at 2.35 µM. AID 2099. actives 0.069% (n = 330,000). GST-JMJD2C(1-420) H3K9me3 demethylation, DELFIA europium;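 active = more than half of a compound's replicate wells show inhibition beyond 50%, single wells judged on their own value; inconclusive = some, but no more than half, of replicates pass 50% inhibition; inactive = no replicate passes 50% inhibition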;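 note: signal counts dimethyl H3K9 product captured on neutravidin plate; 0% = median of DMSO wells and 100% = 0.3 times that DMSO median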
# Target sequence (Q9H3R0 1-420 limits assumed): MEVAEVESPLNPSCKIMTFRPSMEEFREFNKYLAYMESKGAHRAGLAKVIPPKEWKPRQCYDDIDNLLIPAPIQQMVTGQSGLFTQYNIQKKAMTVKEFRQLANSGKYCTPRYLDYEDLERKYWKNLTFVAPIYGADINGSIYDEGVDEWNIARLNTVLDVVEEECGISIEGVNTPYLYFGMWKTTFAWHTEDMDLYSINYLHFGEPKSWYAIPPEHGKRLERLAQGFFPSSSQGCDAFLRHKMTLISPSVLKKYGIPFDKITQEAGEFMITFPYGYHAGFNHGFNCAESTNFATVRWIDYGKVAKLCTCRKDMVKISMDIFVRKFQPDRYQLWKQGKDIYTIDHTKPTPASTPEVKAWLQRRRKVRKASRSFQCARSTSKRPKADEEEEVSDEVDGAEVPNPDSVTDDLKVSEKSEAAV
# NR2E3 ag-1: agonists of human nuclear receptor NR2E3; Q9Y5X4; GST-NR2E3/biotin-RetCOR TR-FRET, 1536-well; inhibition of corepressor binding, % at 4.78 µM; actives 0.12% (n = 320,000);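 active = percent inhibition above the cutoff of mean plus 3 SD of all tested compounds, set per screening campaign, cut at about 20% in these data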;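 note: 0% = DMSO wells and 100% = biotin wells as full block of FRET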
#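 Material – GST-tagged NR2E3 plus biotinylated RetCOR corepressor · Quantity – NR2E3 fusion 1.35 nM · Times – 5 h incubation at 4 °C · Medium – pH 7.5 Tris-based buffer · Technique – TR-FRET, Eu(K)-anti-GST donor, streptavidin-D2 acceptor, ex 340, em 617/671 nm · Benchmarks – high control biotin, low control 0.6% DMSO · Format – 1536-well plates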
# DAX1 inh-2: inhibitors of DAX1 repression of SF-1 activated StAR promoter; HEK293T StAR-luciferase reporter, SF-1/DAX-1 repression relief; inhibition, % at 6.8 µM; actives 1.1% (n = 370,000); AID 652010;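 active = inhibition above the mean over all tested compounds plus 3 SD, cut at about 3.6% in these data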;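 note: 0% = DAX-1 cells with DMSO and 100% = cells lacking DAX-1 with DMSO; higher inhibition means more luminescence from relief of DAX-1 repression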
# SMARCA2 activ: activators of SMARCA2 function. MG213 cells, MMTV-luciferase reporter, dexamethasone, overnight. activation, % at 9.1 µM. actives 1% (n = 370,000); in the data active = activation above about 7.8%;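 note: 0% = vehicle wells and 100% = reference activator wells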
# NR2E3 ag-2: activates human NR2E3 receptor; AID 602229; CHO-S Gal4-NCOR/VP16-NR2E3 two-hybrid, luciferase; inhibition of corepressor binding, % at 3.98 µM; Q9Y5X4; actives 0.35% (n = 360,000);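 active = inhibition above the mean of all tested compounds plus 3 SD, cut at about 70% in these data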;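 note: 0% = DMSO with NR2E3 transfected cells and 100% = cells lacking NR2E3 construct; higher means lower luciferase signal from less NR2E3 corepressor binding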
# An asterisk follows results filed as active; i = inactive; ? = inconclusive; / = no result shown; ! = not confirmed by another sample.
SMILES,DAX1 inh-1,JMJD2C inh,NR2E3 ag-1,DAX1 inh-2,SMARCA2 activ,NR2E3 ag-2
CC(=O)N(C)c1ccc(N=NC2C(=O)N(C(N)=S)N=C2C)cc1 (stereo not given),5.3*,20,-8,3,2,-82
O=C(CNC(=O)c1ccccc1O)N/N=C/c1cc(Br)ccc1OC(=O)/C=C/c1ccco1,/,54*,1,0,-2,/
c1ccc(CCn2nnc(-c3ccc(N4CCOCC4)cc3)n2)cc1,/,/,/,0,-5,/
Cc1nc2c(C)cccn2c1/C(O)=C1\C(=O)C(=O)N(CCN(C)C)C1c1ccccc1 (stereo not given),5.8*,15,1,0,-6,-25
O=C(Nc1ncc([N+](=O)[O-])s1)c1cccs1,-1,7,7,4.3*!,-3,-56
COC(=O)CNC(=O)CCc1nnc(C2(c3ccc(Cl)cc3)CCC2)o1,4.4*,1,2,1,8,-35
CCCNC(=O)C[C@H]1CC[C@H]2[C@@H](COc3ccc(NC(=O)Nc4ccc(C#N)cc4)cc3C(=O)N2C)O1,/,/,/,0,-4,/
COCCCn1cc(CN2CC=CS2(=O)=O)nn1,/,/,/,0,1,/
O=C(NNC1=C(C(=O)C(F)(F)F)CCC1)c1cccc(Cl)c1,5.2*,0,2,2,3,-120
COc1cc2sc(NC(=O)c3ccco3)nc2cc1Cl,6.7*,5,0,2,1,-46
COc1cc(-c2cc(NC=O)c3ncc(-c4ccc(F)cc4)n3c2)cc(OC)c1OC,/,/,/,-2,-5,-24
Cn1c(=NC(=O)c2ccccc2[N+](=O)[O-])sc2cc(S(C)(=O)=O)ccc21,2,2,-1,4.3*,7,-125
CC[C@H]1CCCCc2ccccc2[C@@H](C(=O)C[C@@H](O)CC(C)=O)OC1=O,0,49,/,4.0*,-2,4
CCCCCCNC(=O)c1ncn[nH]1,5.0*,-3,1,0,-3,-9
Cc1cccc(C)c1-n1nnnc1C1(C)Cn2nccc2C(=O)N1Cc1ccc(F)cc1 (stereo not given),/,/,/,1,0,/
CCNC(=S)NNC(=O)c1csc(CC)c1,7.0*,7,-1,0,2,-19
Nc1nc(N)nc(-c2cccc(Br)c2)n1,3,/,/,4.2*,-1,-61
CNCCOc1ccc(Cl)c(Cl)c1,5.3*,57,1,0,-2,-39
CC(=O)N1CCN(C2=Nc3ccccc3Sc3ccccc32)CC1,/,/,/,0,7,/
CCCN(CCC)CCNS(=O)(=O)c1ccc2c(c1)CCN2C(=O)C1CCC1,-1,-5,1,1,4,1
CCCOC(=O)C(=O)NNc1ccccc1,0,-6,-1,0,0,26
COc1ccc(S(=O)(=O)N2CCN(CC(=O)c3c(N)n(C)c(=O)n(C)c3=O)CC2)cc1OC,5.2*,/,/,-1,-1,-16
O=C(Nc1ccc(-c2cn3ccccc3n2)cc1)c1ccco1,2,-1,-1,4.3*,4,-58
COCCn1c(C)cc(C(=O)COC(=O)C23CC4CC(CC(O)(C4)C2)C3)c1C,4,0,2,4.5*,0,-61
COc1cc(NS(=O)(=O)c2ccc(NC(=S)NC(=O)c3ccco3)cc2)nc(OC)n1,4.7*,-22,2,0,-3,-19
SMILES,DAX1 inh-1,JMJD2C inh,NR2E3 ag-1,DAX1 inh-2,SMARCA2 activ,NR2E3 ag-2
CC1CCN(C(=O)COc2ccc3ccccc3c2Br)CC1,1,-7,1,4.2*,2,-11
Cc1ccc(C)c(NC(=O)C2CCCN2S(=O)(=O)c2cccnc2)c1 (stereo not given),/,/,/,-1,-4,/
CC1CCN(C(=O)CSc2nc3ccccc3s2)CC1,4.6*,1,2,2,7,-138
Nc1c(C(=O)Nc2ccc3c(c2)OCCO3)nnn1CCc1ccccc1,-1,-2,-4,-2,1,-138
O=C(NCc1ccccn1)Nc1ccc(Br)cc1Cl,2,1,-2,5.2*,6,-73
CSc1nnc(CCNC(=O)OC(C)(C)C)o1,4.5*,26,-4,0,0,-14
O=C(c1cccs1)N1CCc2ccccc21,2,5,1,2,2,-48
COc1cc(/C=C/CO)ccc1O[C@@H]1O[C@H](CO)[C@@H](O)[C@H](O)[C@H]1O,4.7*,28,1,1,-3,-7
O=C1c2ccccc2NC(c2cccc(Cl)c2)N1N=C1CCCCCC1 (stereo not given),4.9*,-5,-3,2,2,-43
C=CCN1[C@@H](CC(C)C)COc2cccc(N3CCCC3)c2S1(=O)=O,/,/,/,0,-4,/
Cc1cc(C(=O)NC2CCCc3c2cnn3-c2ccccc2F)nc(C)n1 (stereo not given),0,-13,2,-2,-4,-14
C=CCCC(=O)N1CCC(C(=O)NC2CCCc3ccccc32)CC1 (stereo not given),/,/,/,0,-2,/
O=C(NCc1cccnc1)/C(=C/c1ccc(-c2cccc(Cl)c2)o1)S(=O)(=O)c1ccccc1,1,-30,1,0,-1,22
CCn1c(SCC#N)nc2ccccc2c1=O,5.2*,-21,2,0,2,1
CC(C)OCCCn1c(-c2ccco2)nc2nc3ccccc3nc21,1,4,5,-1,7.9*,7
Cc1ccc(NC(=O)CN(C)C(=O)c2cc3c(s2)CCCCC3)cc1,0,/,6,1,-4,-10
CCNc1cccc2c1C(=O)N(C)C2=O,0,5,1,-1,7.8*,3
Nc1nc2ncc(CNc3ccc(C(=O)N[C@@H](CCC(=O)O)C(=O)O)cc3)nc2c(=O)[nH]1,5.2*,-9,-5,1,1,-10
Fc1cccc(/C=N/Nc2nncc3ccccc23)c1,-1,4,-2,3,3,-118
CC(C)NC(=O)[C@]1(C#N)CC(=O)N(C)[C@@H]1c1ccccc1,/,/,/,0,2,/
Cc1cc(C)n(C(=O)c2c([N+](=O)[O-])c(C)nn2C)n1,1,-5,-1,0,-4,-4
CC(C)C[C@H]1COc2cc(N3CCC[C@@H]3CO)ccc2S(=O)(=O)N1,/,/,/,-2,4,10
CCN(CC)c1c2c(nc3ncnn13)CCCC2,/,/,/,-1,-5,/
CCn1c(SCC(=O)c2ccccc2)nc2ccccc2c1=O,-1,4,2,-1,2,-11
Cc1ccc(NC(=O)c2cc3c(s2)CCCC3)cc1,6.6*,-8,0,4.2*,-1,-110
COCCCNC(=O)c1oc2ccc(S(=O)(=O)N3CCOCC3)cc2c1C,4.9*,1,6,0,2,-7
